Assay results: ChEMBL document CHEMBL3856275, “Discovery of Second Generation Reversible Covalent DPP1 Inhibitors Leading to an Oxazepane Amidoacetonitrile Based Clinical Candidate (AZD7986)” (J Med Chem, 2016)
Values after ≈ are worked out from the molar mass of the structure shown. Each block holds one compound with its values, some of them ahead of it.

Assays:
[1] = Protein binding in human plasma at 10 uM after 6 hrs by LC-MS/MS method; format: ADME, cell-free; conditions: read-out: PPB (converted)
[2] = Intrinsic clearance in human liver microsomes at 1 uM after 5 to 40 mins by LC-MS/MS method; format: ADME; conditions: read-out: CLH
[3] = Intrinsic clearance in rat hepatocytes assessed per 10^6 cells at 1 uM after 10 to 90 mins by LC-MS/MS method; format: ADME, cell-based, Hepatocyte
[4] = Protein binding in rat plasma at 10 uM after 6 hrs by LC-MS/MS method; format: ADME, cell-free; conditions: read-out: PPB (converted)
Dipeptidyl peptidase 1 [5] = target: T1, Dipeptidyl peptidase 1 (Homo sapiens, UniProt P53634); experiment: Inhibition of human recombinant DPP1 using Gly-Arg-AMC as substrate preincubated for 30 mins followed by substrate addition by fluorometric assay
Outline: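 Isolated human recombinant DPP1 was run in a fluorometric assay in piperazine-based buffer. Compound was pre-incubated with enzyme for 30 min at rt, then Gly-Arg-AMC dipeptide substrate was added. Data were curve-fitted to give pIC50, as the mean of at least two experiments.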

Dipeptidyl peptidase 1 [6] = target: T1, Dipeptidyl peptidase 1; experiment: Inhibition of DPP1 in human U937 cells using Gly-Phe-AFC as substrate preincubated for 60 mins followed by substrate addition by fluorescence assay; format: cell-based, U-937
[7] = Propionaldehyde reactivity assessed as half life of the compound at pH 7.4 by LC-UV method; format: physicochemical
[8] = Apparent permeability across apical to basolateral side in human Caco2 cells at 10 uM after 1 hr by LC-MS method; conditions: Caco-2
[9] = Apparent permeability across basolateral to apical side in human Caco2 cells at 10 uM after 1 hr by LC-MS method; conditions: Caco-2
[10] = Efflux ratio of apparent permeability across basolateral to apical over apical to basolateral side in human Caco2 cells at 10 uM after 1 hr by LC-MS method; conditions: Caco-2
[11] = Intrinsic clearance in human hepatocytes assessed per 10^6 cells at 1 uM after 10 to 90 mins by LC-MS/MS method; format: ADME, cell-based, Hepatocyte
[12] = Intrinsic clearance in dog hepatocytes assessed per 10^6 cells at 1 uM after 10 to 90 mins by LC-MS/MS method; format: ADME, cell-based, Canis lupus familiaris, Hepatocyte
[13] = Protein binding in dog plasma at 10 uM after 6 hrs by LC-MS/MS method; format: ADME, cell-free, Canis lupus familiaris; conditions: read-out: PPB (converted)
[14] = Clearance in Han Wistar rat at 1 mg/kg, iv and 3 mg/kg, po; format: ADME, organism-based; conditions: in vivo
Outline: (§1)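 Han Wistar rat PK with 1 mg/kg iv and 3 mg/kg po doses, both in pH3 buffer. Clearance is given in ml/min/kg, Vss in L/kg and t1/2 in h.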

[15] = Volume of distribution at steady state in Han Wistar rat at 1 mg/kg, iv and 3 mg/kg, po; format: ADME, organism-based; conditions: in vivo, read-out: Vdss; outline: as §1
[16] = Half life in Han Wistar rat at 1 mg/kg, iv and 3 mg/kg, po; format: ADME, organism-based; conditions: in vivo; outline: as §1
[17] = Oral bioavailability in Han Wistar rat at 3 mg/kg; format: ADME, organism-based; conditions: in vivo; outline: as §1
[18] = Clearance in Beagle dog at 1 mg/kg, iv and 2 mg/kg, po; format: ADME, organism-based, Canis lupus familiaris; conditions: in vivo
[19] = Volume of distribution at steady state in Beagle dog at 1 mg/kg, iv and 2 mg/kg, po; format: ADME, organism-based, Canis lupus familiaris; conditions: in vivo, read-out: Vdss
[20] = Half life in Beagle dog at 1 mg/kg, iv and 2 mg/kg, po; format: ADME, organism-based, Canis lupus familiaris; conditions: in vivo
[21] = Oral bioavailability in Beagle dog at 2 mg/kg; format: ADME, organism-based, Canis lupus familiaris; conditions: in vivo
[22] = target: Voltage-gated inwardly rectifying potassium channel KCNH2 (Homo sapiens, UniProt Q12809)
physchem [23] = conditions: pH 7.4
physchem [24] = conditions: octanol/water, pH 7.4
[25] = Clearance in Sprague-Dawley rat at 1 mg/kg, iv or 3 mg/kg, po; format: ADME, organism-based; conditions: in vivo
[26] = Volume of distribution at steady state in Sprague-Dawley rat at 1 mg/kg, iv or 3 mg/kg, po; format: ADME, organism-based; conditions: in vivo, read-out: Vdss
[27] = Half life in Sprague-Dawley rat at 1 mg/kg, iv or 3 mg/kg, po; format: ADME, organism-based; conditions: in vivo
[28] = Oral bioavailability in Sprague-Dawley rat at 3 mg/kg; format: ADME, organism-based; conditions: in vivo

Sequence of Voltage-gated inwardly rectifying potassium channel KCNH2 (Q12809 whole entry): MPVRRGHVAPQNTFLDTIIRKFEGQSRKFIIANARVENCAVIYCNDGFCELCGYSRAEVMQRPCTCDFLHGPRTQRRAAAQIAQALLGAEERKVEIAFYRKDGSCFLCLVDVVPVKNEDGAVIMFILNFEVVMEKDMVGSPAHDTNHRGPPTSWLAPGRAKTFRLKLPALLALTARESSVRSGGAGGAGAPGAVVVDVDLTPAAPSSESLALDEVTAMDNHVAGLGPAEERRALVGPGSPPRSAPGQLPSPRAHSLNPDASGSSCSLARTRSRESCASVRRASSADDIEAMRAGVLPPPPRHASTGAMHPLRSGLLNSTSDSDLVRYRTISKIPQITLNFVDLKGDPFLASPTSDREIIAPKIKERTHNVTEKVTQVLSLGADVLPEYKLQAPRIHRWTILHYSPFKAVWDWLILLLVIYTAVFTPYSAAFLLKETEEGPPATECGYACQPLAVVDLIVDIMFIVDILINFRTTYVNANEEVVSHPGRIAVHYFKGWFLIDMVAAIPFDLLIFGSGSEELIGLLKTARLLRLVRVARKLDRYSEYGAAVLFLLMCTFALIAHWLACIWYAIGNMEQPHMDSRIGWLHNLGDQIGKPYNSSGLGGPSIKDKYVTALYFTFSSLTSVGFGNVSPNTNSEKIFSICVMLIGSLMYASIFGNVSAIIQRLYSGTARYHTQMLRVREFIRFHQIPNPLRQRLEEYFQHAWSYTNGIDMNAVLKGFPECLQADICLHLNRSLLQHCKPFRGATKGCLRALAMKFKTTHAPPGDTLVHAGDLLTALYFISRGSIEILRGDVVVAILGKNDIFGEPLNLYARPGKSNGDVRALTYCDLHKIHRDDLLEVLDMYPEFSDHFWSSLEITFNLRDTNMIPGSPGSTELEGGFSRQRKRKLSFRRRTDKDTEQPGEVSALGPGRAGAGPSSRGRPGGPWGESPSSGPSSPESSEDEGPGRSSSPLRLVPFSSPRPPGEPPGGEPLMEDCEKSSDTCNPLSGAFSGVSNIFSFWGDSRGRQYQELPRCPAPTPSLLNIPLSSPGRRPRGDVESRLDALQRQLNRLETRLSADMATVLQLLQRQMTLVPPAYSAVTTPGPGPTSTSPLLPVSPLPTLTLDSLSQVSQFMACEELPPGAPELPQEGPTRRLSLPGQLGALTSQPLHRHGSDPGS
T1 sequence (P53634 25-134 limits assumed): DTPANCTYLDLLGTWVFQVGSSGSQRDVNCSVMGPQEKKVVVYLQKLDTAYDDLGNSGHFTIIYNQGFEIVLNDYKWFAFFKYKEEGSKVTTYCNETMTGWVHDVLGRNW
T1 sequence (P53634 231-394 limits assumed): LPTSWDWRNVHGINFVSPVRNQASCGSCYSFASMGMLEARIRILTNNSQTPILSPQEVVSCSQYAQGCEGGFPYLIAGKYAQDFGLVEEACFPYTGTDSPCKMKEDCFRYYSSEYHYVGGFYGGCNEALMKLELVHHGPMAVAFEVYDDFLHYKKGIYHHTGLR
T1 sequence (P53634 395-463 limits assumed): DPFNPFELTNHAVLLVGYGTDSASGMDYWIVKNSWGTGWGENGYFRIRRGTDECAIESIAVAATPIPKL

- fraction unbound at 6 h, 10 µM [1]: 0.09
- microsomal CLint at 1 µM [2]: 9.5 µL/min/mg
- CLH [3]: < 3.5 µL/min/10^6 cells
- fraction unbound at 6 h, 10 µM [4]: 0.24
- IC50 (Dipeptidyl peptidase 1 [5]): 39.8 nM
- IC50 (Dipeptidyl peptidase 1 [6]): 31.6 nM
- half-life [7]: > 50 h
- Papp A→B at 1 h, 10 µM [8]: 19 ×10⁻⁶ cm/s
- Papp B→A at 1 h, 10 µM [9]: 45 ×10⁻⁶ cm/s
- efflux ratio at 1 h, 10 µM [10]: 2.4
- intrinsic clearance (CLint) [11]: < 3.5 µL/min/10^6 cells
- CLH [12]: < 4 µL/min/10^6 cells
- fraction unbound at 6 h, 10 µM [13]: 0.25
- clearance [14]: 3.8 mL/min/kg
- Vd [15]: 2 L/kg
- half-life [16]: 6.2 h
- bioavailability [17]: 25%
- clearance [18]: 4.1 mL/min/kg
- Vd [19]: 3.9 L/kg
- half-life [20]: 10.7 h
- bioavailability [21]: 71%
- solubility kinetic at 2 h (physchem [23]; phosphate buffered saline): 170 µM (≈ 63.7 µg/mL)
- logD at 10 µM (physchem [24]): 1.1
SMILES: N#Cc1ccc(-c2ccc(C[C@@H](C#N)NC(=O)[C@@H]3CNCCCO3)cc2)cc1
- IC50 [22]: 17000 nM

- IC50 (Dipeptidyl peptidase 1 [5]): 6310 nM
- half-life [7]: > 50 h
- logD at 10 µM (physchem [24]): 1.2
SMILES: N#Cc1ccc(-c2ccc(C[C@@H](C#N)NC(=O)[C@H]3CNCCCO3)cc2)cc1

- IC50 (Dipeptidyl peptidase 1 [5]): 1000 nM
SMILES: N#Cc1cccc(-c2ccc(C[C@@H](C#N)NC(=O)C3CCCCC3N)cc2)c1 (stereo partly specified)

- IC50 (Dipeptidyl peptidase 1 [5]): > 10000 nM
- half-life [7]: > 50 h
SMILES: N#Cc1ccc(-c2ccc(C[C@@H](C#N)NC(=O)[C@H]3CCCC[C@H]3N)cc2)cc1

- IC50 (Dipeptidyl peptidase 1 [5]): > 10000 nM
- logD at 10 µM (physchem [24]): 0.2
SMILES: N#Cc1ccc(-c2ccc(C[C@@H](C#N)NC(=O)[C@H]3CCCNC3)cc2)cc1

- fraction unbound at 6 h, 10 µM [1]: 0.08
- microsomal CLint at 1 µM [2]: < 14 µL/min/mg
- CLH [3]: < 3.5 µL/min/10^6 cells
- fraction unbound at 6 h, 10 µM [4]: 0.03
- IC50 (Dipeptidyl peptidase 1 [5]): 10 nM
- IC50 (Dipeptidyl peptidase 1 [6]): 7.94 nM
- half-life [7]: > 50 h
- Papp A→B at 1 h, 10 µM [8]: 13 ×10⁻⁶ cm/s
- Papp B→A at 1 h, 10 µM [9]: 76 ×10⁻⁶ cm/s
- efflux ratio at 1 h, 10 µM [10]: 5.9
- intrinsic clearance (CLint) [11]: < 3.5 µL/min/10^6 cells
- CLH [12]: < 3.5 µL/min/10^6 cells
- fraction unbound at 6 h, 10 µM [13]: 0.13
- clearance [25]: 1 mL/min/kg
- Vd [26]: 0.5 L/kg
- half-life [27]: 8 h
- bioavailability [28]: 24%
- solubility kinetic at 2 h (physchem [23]; phosphate buffered saline): 175 µM (≈ 76 µg/mL)
- logD at 10 µM (physchem [24]): 1.5
SMILES: Cc1cc(-c2ccc(C[C@@H](C#N)NC(=O)[C@@H]3CNCCCO3)cc2)cc2c1oc(=O)n2C
- IC50 [22]: > 33000 nM

- IC50 (Dipeptidyl peptidase 1 [5]): 12.6 nM
- IC50 (Dipeptidyl peptidase 1 [6]): 12.6 nM
- logD at 10 µM (physchem [24]): 1.1
SMILES: Cn1c(=O)ccc2ccc(-c3ccc(C[C@@H](C#N)NC(=O)[C@@H]4CNCCCO4)cc3)cc21

- IC50 (Dipeptidyl peptidase 1 [5]): 501 nM
- IC50 (Dipeptidyl peptidase 1 [6]): 398 nM
- half-life [7]: > 50 h
SMILES: N#Cc1ccc(-c2ccc(C[C@@H](C#N)NC(=O)[C@H]3CCCC[C@@H]3N)cc2)cc1

- IC50 (Dipeptidyl peptidase 1 [5]): 39.8 nM
- logD at 10 µM (physchem [24]): 2.8
SMILES: N#C[C@H](Cc1ccc(-c2ccc(C(F)(F)F)cc2)cc1)NC(=O)[C@@H]1CNCCCO1

- fraction unbound at 6 h, 10 µM [1]: 0.03
- microsomal CLint at 1 µM [2]: 13 µL/min/mg
- CLH [3]: < 3.5 µL/min/10^6 cells
- fraction unbound at 6 h, 10 µM [4]: 0.08
- IC50 (Dipeptidyl peptidase 1 [5]): 39.8 nM
- IC50 (Dipeptidyl peptidase 1 [6]): 31.6 nM
- half-life [7]: > 50 h
- Papp A→B at 1 h, 10 µM [8]: 11 ×10⁻⁶ cm/s
- Papp B→A at 1 h, 10 µM [9]: 23 ×10⁻⁶ cm/s
- efflux ratio at 1 h, 10 µM [10]: 2
- solubility kinetic at 2 h (physchem [23]; buffer): 175 µM (≈ 67.6 µg/mL)
- logD at 10 µM (physchem [24]): 2
SMILES: N#Cc1ccc(-c2ccc(C[C@@H](C#N)NC(=O)[C@@H]3CCCCC[C@@H]3N)cc2)cc1
- IC50 [22]: 3600 nM

- IC50 (Dipeptidyl peptidase 1 [5]): 200 nM
- IC50 (Dipeptidyl peptidase 1 [6]): 200 nM
- logD at 10 µM (physchem [24]): 1.1
SMILES: N#C[C@H](Cc1ccc(-c2ncc(C(F)(F)F)cn2)cc1)NC(=O)[C@@H]1CNCCCO1

- IC50 (Dipeptidyl peptidase 1 [5]): 63.1 nM
- logD at 10 µM (physchem [24]): 1.5
SMILES: N#C[C@H](Cc1ccc(-c2ccc3scnc3c2)cc1)NC(=O)[C@@H]1CNCCCO1

- IC50 (Dipeptidyl peptidase 1 [5]): 1000 nM
- IC50 (Dipeptidyl peptidase 1 [6]): 1260 nM
- half-life [7]: > 50 h
SMILES: N#Cc1ccc(-c2ccc(C[C@@H](C#N)NC(=O)[C@@H]3CCC[C@@H]3N)cc2)cc1

- IC50 (Dipeptidyl peptidase 1 [5]): 15.8 nM
- IC50 (Dipeptidyl peptidase 1 [6]): 15.8 nM
- logD at 10 µM (physchem [24]): 1.5
SMILES: Cc1noc2ccc(-c3ccc(C[C@@H](C#N)NC(=O)[C@@H]4CNCCCO4)cc3)cc12

- fraction unbound at 6 h, 10 µM [1]: 0.07
- microsomal CLint at 1 µM [2]: < 14 µL/min/mg
- CLH [3]: < 3.5 µL/min/10^6 cells
- fraction unbound at 6 h, 10 µM [4]: 0.06
- IC50 (Dipeptidyl peptidase 1 [5]): 6.31 nM
- IC50 (Dipeptidyl peptidase 1 [6]): 6.31 nM
- half-life [7]: > 50 h
- Papp A→B at 1 h, 10 µM [8]: 8 ×10⁻⁶ cm/s
- Papp B→A at 1 h, 10 µM [9]: 80 ×10⁻⁶ cm/s
- intrinsic clearance (CLint) [11]: 5 µL/min/10^6 cells
- fraction unbound at 6 h, 10 µM [13]: 0.15
- clearance [25]: 4 mL/min/kg
- Vd [26]: 2 L/kg
- half-life [27]: 7 h
- bioavailability [28]: 29%
- solubility kinetic at 2 h (physchem [23]; buffer): 190 µM (≈ 89.4 µg/mL)
- logD at 10 µM (physchem [24]): 1
SMILES: N#C[C@H](Cc1ccc(-c2ccc3oc(=O)n(CC(F)F)c3c2)cc1)NC(=O)[C@@H]1CNCCCO1
